The values that follow come from ChEMBL document CHEMBL2010675, “Discovery of GS-9451: an acid inhibitor of the hepatitis C virus NS3/4A protease” (Bioorg Med Chem Lett, 2012).

A short description of data set [1]: Thermodynamic solubility of the compound at pH 7.3. Conditions: buffer, read-out: Therm_solubility. Type of data set: physicochemical.
Data set [2] concerns Hepatitis C virus. The data set is described as follows: Inhibition of Hepatitis C virus genotype 1b NS3/4A protease. The arrangement: species or system Hepatitis C virus subtype 1b.
For data set [3], the system named is Hepatitis C virus. The data set is described as follows: Antiviral activity against Hepatitis C virus genotype 1b infected in human Huh cells by luciferase reporter gene based replicon assay. In kind it is functional, organism-based, Hepacivirus hominis. In a few lines: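 EC50 from a cell-based assay in Huh-luc cells carrying a subgenomic HCV genotype 1b replicon, with luciferase reporter read-out.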

A short description of data set [4]: Permeability from apical to basolateral side in human Caco2 cells. In kind it is ADME, cell-based. Conditions: Caco-2, read-out: permeability.
A short description of data set [5]: Thermodynamic solubility of the compound at pH 2.2. Type of data set: physicochemical. Conditions: buffer; for solubility thermodynamic: read-out: Therm_solubility.
Data set [6] in a line: Permeability from basolateral to apical side in human Caco2 cells. Conditions: Caco-2, read-out: permeability. In kind it is ADME, cell-based.

Values after ≈ are worked out from the molar mass of the structure shown. Where only a bound is given, the exact number is not on record here.

Regarding `CC[C@@H]1C[C@]1(NC(=O)[C@@H]1C[C@@H](Oc2cc(-c3csc(NC(C)C)n3)nc3c(Cl)c(OC)ccc23)CN1C(=O)[C@@H](NC(=O)O[C@@H]1C[C@@H]2C[C@@H]2C1)C(C)(C)C)C(=O)O`, the solubility thermodynamic in data set [1] came out at 72 µM (≈ 58.4 µg/mL). Also, half-maximal inhibition with Hepatitis C virus [2] (IC50) required 1.4 nM. Besides, the midpoint of the response with Hepatitis C virus [3], the EC50, lay at 9 nM. Besides, the Papp A→B in data set [4] came out at 7.3 ×10⁻⁶ cm/s. Further, the Therm_solubility result in data set [5] is on record as “Insoluble(BLD)”. In addition, the Papp B→A in data set [6] was 25 ×10⁻⁶ cm/s.

For `CC[C@@H]1C[C@]1(NC(=O)[C@@H]1C[C@@H](Oc2cc(-c3csc(NC(C)C)n3)nc3c(Cl)c(OC)ccc23)CN1C(=O)[C@@H](NC(=O)O[C@H]1C[C@@H]2[C@H](C1)C2(F)F)C(C)(C)C)C(=O)O`, the values for the solubility thermodynamic in data set [1] and in data set [5] were 57 µM (≈ 48.3 µg/mL) and 20 µM (≈ 16.9 µg/mL), respectively. The midpoint of inhibition with Hepatitis C virus [2], the IC50, lay at 2.6 nM. The same compound yielded an EC50 in the data set on Hepatitis C virus [3] of 5 nM. Also, the Papp A→B in data set [4] came out at 4.5 ×10⁻⁶ cm/s. For the same compound, the Papp B→A in data set [6] amounted to 18 ×10⁻⁶ cm/s.

For `CC[C@@H]1C[C@]1(NC(=O)[C@@H]1C[C@@H](Oc2cc(-c3csc(NC(C)C)n3)nc3c(Cl)c(OC)ccc23)CN1C(=O)[C@@H](NC(=O)O[C@@H]1C[C@@H]2[C@H](C1)C2(F)F)C(C)(C)C)C(=O)O`, the solubility thermodynamic is 9 µM (≈ 7.63 µg/mL) in data set [1] and < 6 µM in data set [5]. The midpoint of inhibition in the data set with Hepatitis C virus [2], the IC50, lay at 5 nM. A half-maximal response in the data set with Hepatitis C virus [3] (EC50) required 115 nM. Moreover, the Papp A→B in data set [4] is 6.8 ×10⁻⁶ cm/s. In addition, in data set [6], the Papp B→A amounted to 49 ×10⁻⁶ cm/s.
